# Compounds with a hit are over-represented: about 3.7% of the library has one in this group of screens.
# CHOP UPR activ: apoptotic UPR (CHOP) activation | CHO-CHOP luciferase reporter, luminescence; percent of tunicamycin response over DMSO baseline | hit rate 0.34% among 330,000 | AID 449763 | activation, % at 10 µM;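 active means at 10 µM dose, activation of 40% or more, normalized to positive control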;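 further: 100% = tunicamycin at 10 µg/mL and 0% = DMSO alone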
#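 Test system: CHO CHOP reporter cells. Input: 500 CHO-CHOP cells per well. Medium: F12 with 10% FBS. Technique: luciferase luminescence. Measure: percent activation relative to tunicamycin control. Dosing: 10 µM compound, 0.5% DMSO. Timing: 16-18 h cell attachment, then 6 h compound exposure, 37 °C.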
# Mdm2 ligase inh: blocks human Mdm2 ubiquitin ligase activity; signal enhancement, % at 5 µM; Q00987; hit rate 0.11% among 210,000; cell-based MDM2 ubiquitination luciferase reporter, 2 h; 0 = plate control, 100 = twice control, blank-subtracted;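 active means signal enhancement of 30% or more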;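 further: luminescence tracks abundance of the self-degrading MDM2-luciferase fusion protein; higher signal means inhibition of MDM2 E3 ligase activity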
# Target sequence (Q00987 whole entry, looked up, the tested form may be a part): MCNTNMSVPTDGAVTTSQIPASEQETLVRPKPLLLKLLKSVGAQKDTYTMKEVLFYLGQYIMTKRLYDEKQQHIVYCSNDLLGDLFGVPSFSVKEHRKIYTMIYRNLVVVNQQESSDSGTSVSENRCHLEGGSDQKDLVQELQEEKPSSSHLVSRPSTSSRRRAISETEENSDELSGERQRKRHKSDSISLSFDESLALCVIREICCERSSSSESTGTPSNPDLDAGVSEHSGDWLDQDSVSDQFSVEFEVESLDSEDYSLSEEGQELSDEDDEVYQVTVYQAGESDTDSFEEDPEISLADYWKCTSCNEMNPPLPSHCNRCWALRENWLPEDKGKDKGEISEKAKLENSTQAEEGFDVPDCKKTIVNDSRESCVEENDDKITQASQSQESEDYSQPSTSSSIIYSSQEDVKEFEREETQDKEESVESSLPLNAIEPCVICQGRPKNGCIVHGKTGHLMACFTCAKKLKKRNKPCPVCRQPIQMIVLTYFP
#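 system = mammalian cells stably expressing self-ubiquitinating, self-degrading MDM2 E3–luciferase fusion | quantity = 2000 cells per well seeded | incubation = 4 h cell settling then 2 h compound exposure, 37 °C | signal = SteadyLite luminescence, 15 min reagent step | benchmarks = plate control and blank wells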
# Mdm2-MdmX inh: disrupts the human Mdm2-MdmX interaction. SaOS-2 split-luciferase Mdm2/MdmX complementation, luminescence. O15151+Q00987. inhibition, % at 8 µM. hit rate 3% among 330,000;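 active means inhibition of at least 50% at 8 µM in the primary screen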
# B2AR ag: agonists of human beta-2 adrenergic receptor inducing internalization | Am2.2-beta2AR cells, FAP receptor internalization, flow cytometry | response, % (no concentration beside the values) | hit rate 0.43% among 340,000;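 active means response above a set limit, near 3 SD of response in nonfluorescent compounds, cut at about 42% in these data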
# XBP1 UPR activ: activators of adaptive arm of unfolded protein response (XBP1); CHO-XBP1 luciferase reporter, IRE1-XBP1 UPR activation, luminescence; percent of tunicamycin response, DMSO as zero; activation, % at 20 µM; hit rate 0.33% among 330,000; AID 463104;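 active means versus positive control, 20 µM dose yields 30% or more activation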;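 further: 100% = tunicamycin at 10 µg/mL and 0% = DMSO only wells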
#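 Material: CHO cell line with stable XBP1 luciferase reporter; buffer or medium: F12 medium containing 10% fetal bovine serum; compound: single point, 20 µM final compound, 1% DMSO; incubation: 6 h treatment, 37 °C; measured by: glow luminescence from Steady-Glo reagent; evaluation: activation, % of tunicamycin; control set: tunicamycin high, DMSO low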
# Dynein cargo inh: dynein cargo transport inhibition | 3617.4 mouse cells, GR-EGFP nuclear translocation imaging; test concentration mostly 20 µM; stimulated with dexamethasone, 1 µM; hits give low values | z-score, hits read low | hit rate 0.47% among 220,000 | AID 1381;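 active means plate z-score of nuclear minus cytoplasmic receptor signal below a set negative limit, without overly bright fluorescence or cell loss, cut at about -3.5 in these data, passing the limit was not always enough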;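 further: z-score of nuclear minus cytoplasmic ring GR-EGFP intensity difference per well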
#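 Buffer or medium: Induction medium lacking tetracycline, stripped serum | Also added: Dexamethasone agonist, 1.0 µM final, for 30 min | Timing: 48 h induction, 1 h compound, 30 min dex at 37 °C | Detection: Formaldehyde fixation, Hoechst nuclear stain, 10x automated fluorescence imaging | Measure: Nuclear versus cytoplasmic GR-EGFP signal, averaged per well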
# Mdm2-MdmX conf: confirmation of human Mdm2/MdmX interaction inhibitors | Mdm2-MdmX binding, luminescent assay | shares compounds with Mdm2-MdmX inh | AID 489028 | hit rate 55% among 10,000 | inhibition, % at 8 µM; in the data active means inhibition above about 40%
# FLuc counter: counter-screen for Mdm2/MdmX inhibitors: full-length luciferase; shares compounds with Mdm2-MdmX inh; SaOS-2 full-length luciferase counterscreen, luminescence; inhibition, % at 8 µM; hit rate 77% among 6,200; AID 504607;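 active means mean inhibition at 8 µM reaching about 37%, which flags the compound as non-specific, limit read from the data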;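 further: p53-null SaOS-2 cells with luciferase driven by a doxycycline-inducible promoter; compound on cells about two nights before reading with doxycycline added after day one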
# Starred values were filed as active, the others as inactive; / = not tested or not shown; + = active, no number.
SMILES,CHOP UPR activ,Mdm2 ligase inh,Mdm2-MdmX inh,B2AR ag,XBP1 UPR activ,Dynein cargo inh,Mdm2-MdmX conf,FLuc counter
CCC(=O)NC(c1ccco1)c1cc(Cl)c2ccccc2c1O (stereo unspecified),0,/,-24,4,-1,/,/,/
O=C(NCc1ccccc1)c1ccc(CN2CCC(Cc3ccccc3)CC2)cc1,0,/,54*,5,-3,/,28,/
CCC(C)c1ccc(NC(=S)NC2CCN(Cc3ccccc3)CC2)cc1 (stereo unspecified),0,-1,76*,18,-2,0.4,29,/
COc1cc(NS(=O)(=O)c2ccc(OC)c(C)c2C)c(OC)cc1Cl,-1,-16,51*,-14,1,0.4,55*,63*
CC(Oc1ccc(Br)cc1)C(=O)Nc1ccc(S(=O)(=O)NC2=NCCCCC2)cc1 (stereo unspecified),/,/,/,-4,/,/,/,/
CCOc1ccc(-c2nnc(NC(=O)c3ccc(OCC(C)C)c(OC)c3)o2)cc1,4,3,57*,2,5,1.5,57*,15
CCN1CCN(CCNC(=O)c2ccc3c(c2)N(Cc2ccc(F)cc2)C(=O)/C(=C/c2ccccc2)S3)CC1,4,-2,96*,-589,-1,-4.7,74*,23
COc1ccc(CNc2ncnc3cc(Cl)ccc23)cc1OC,/,-14,/,-6,/,0.83,/,/
Cc1cc(OCC(O)CNC(C)c2ccccc2)ccc1C(C)C (stereo unspecified),1,/,59*,42,4,/,17,/
CCN1/C(=C/c2ccc3cc(C)ccc3[n+]2CC)Sc2ccccc21,-7,-60,97*,/,-5,-5.1*,95*,8
Cc1csc2sc(-c3ccnc(SCC(=O)NCc4ccccc4)n3)c(C)c12,-2,-8,56*,24,6,-0.63,59*,86*
O=C(CNc1ccc(F)cc1)N/N=C/c1c(O)ccc2ccccc12,-2,/,72*,8,-4,/,77*,28
CC(C)[C@H](NC(=O)c1ccccc1)C(=O)NCCc1ccccc1,2,/,9,-1,4,/,/,/
COCCCNC(=O)c1ccc2c(=O)n(Cc3ccc(Cl)cc3)c(=S)[nH]c2c1,4,/,31,-9,1,/,/,/
COc1cccc(/C=N/Nc2nc3ccccc3[nH]2)c1O,2,-18,61*,18,3,-0.5,40*,61*
COc1ccc(CCNC(=O)c2nnn(-c3ccccc3OC)c2N)cc1OC,2,-9,21,2,1,0.029,/,/
Cc1ccc(/C=C2\SC(=S)N(CCC(=O)NNC(=O)c3ccccc3O)C2=O)cc1,2,/,53*,3,4,/,17,/
CCCCCCN(C(=O)CCCCCN1C(=O)NC(c2ccc([N+](=O)[O-])cc2)C(C(=O)OCc2ccccc2)=C1C)C(C(=O)NCCCC)C1CCCCC1 (stereo unspecified),1,/,25,4,0,/,/,/
COc1ccc(OC(C)C(=O)Nc2cccc(F)c2)cc1 (stereo unspecified),0,-9,8,0,-3,0.91,/,/
Cc1ccc(/C(N)=N/OC(=O)c2ccc(C)cc2Cl)cc1,1,-54,74*,1,-6,-0.66,77*,+
CSc1ccc(-c2nnn(CC(=O)NCc3ccccc3)n2)cc1,-1,-11,50,-4,-2,-0.31,30,/
O=C(N/N=C/c1cc([N+](=O)[O-])ccc1Cl)c1cc(-c2ccccc2)nc2ccccc12,-1,/,32,0,-3,1.2,/,/
CCc1nc(N2CCN(C(C)=O)CC2)c2c3c(sc2n1)CC(C(C)(C)C)CC3 (stereo unspecified),9,/,72*,6,-4,/,25,63*
Cc1ccc(NC(=O)CSc2ccc(-c3ccccn3)nn2)cc1,1,2,55*,0,0,-1.2,41*,79*
Cc1ccc(OCCCC(=O)NNC(=O)c2ccccn2)cc1,-1,/,52*,1,1,/,44*,45*
SMILES,CHOP UPR activ,Mdm2 ligase inh,Mdm2-MdmX inh,B2AR ag,XBP1 UPR activ,Dynein cargo inh,Mdm2-MdmX conf,FLuc counter
COc1ccc(CNC(=O)CCc2ccc(S(=O)(=O)N3CCCCCC3)cc2)cc1OC,0,/,0,1,-5,/,/,/
COc1ccc(-c2oc(=O)c3cc(OC)c(OC)cc3c2/C=C/c2cccc([N+](=O)[O-])c2)cc1,0,/,54*,39,11,/,15,/
CNS(=O)(=O)c1cccc(C(=O)OCc2cc(=O)oc3c(C)c(O)ccc23)c1,-2,/,32,6,6,/,/,/
CN1CCN(CC(=O)Nc2ccc(OCc3ccccc3)cc2)CC1,1,4,-10,/,1,-0.39,/,/
FC(F)(F)c1cccc(NC(=S)NNC(=S)Nc2ccc(Cl)cc2)c1,1,-13,80*,/,5,-0.19,26,/
CN(C)c1ccc(C2C=C(c3ccc(Cl)cc3OC(F)F)Nc3ncnn32)cc1 (stereo unspecified),-1,10,66*,-26,2,/,54*,49*
Cc1ccc(S(=O)(=O)/N=C(/Nc2cccc(O)c2)c2ccccc2)cc1,0,/,20,-7,2,/,/,/
COc1ccc(C(=O)N/C(=C\c2ccco2)C(=O)OCc2ccco2)cc1,4,-10,14,-1,-2,0.15,/,/
O=C(CNC(c1ccccc1)c1ccccc1)Nc1ccccc1Br,-2,/,20,4,-5,/,/,/

# Screening data from PubChem.
